According to ChEMBL document CHEMBL4052599, “Combined in Vitro Cell-Based/in Silico Screening of Naturally Occurring Flavonoids and Phenolic Compounds as Potential Anti-Alzheimer Drugs” (J Nat Prod, 2017):
pIC50, pKd: −log10 of the molar value.

Assays:
[1] = n-octanol-water partition coefficient, log P of the compound; format: physicochemical
[2] = biological target: T1, Amyloid-beta precursor protein (Homo sapiens, UniProt P05067); assay: Displacement of [3H]PIB from human amyloid beta (1 to 40) fibrils after 3 hrs by liquid scintillation counting
[3] = test system: Escherichia coli BL21(DE3); assay: Inhibition of amyloid beta (1 to 42) aggregation in Escherichia coli competent cells BL21 (DE3) at 200 uM after overnight incubation by Thioflavin-S steady-state fluorescence assay
Procedure, shortened: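 Aβ42 (extra N-terminal Met) expressed from pET28a in E. coli BL21(DE3). Cells grown in M9 minimal medium with 50 μg/mL kanamycin and 25 μM Th-S (final), IPTG-induced or not, with compound at 200 μM final in DMSO, overnight at 37 °C, 1400 rpm. Th-S read at ex 440 nm, em 460–600 nm. Amyloid band = induced minus noninduced spectrum, normalized to OD600.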

[4] = biological target: T1, Amyloid-beta precursor protein; assay: Inhibition of amyloid beta (1 to 42) (unknown origin) aggregation by Thioflavin-T fluorescence assay
[5] = Inhibition of amyloid beta (1 to 42) aggregation in vitro cell-free polymerization assay
[6] = biological target: T1, Amyloid-beta precursor protein; assay: Inhibition of amyloid beta (1 to 42) (unknown origin) aggregation assessed as apparent elongation constant at 200 uM after 48 hrs by Thioflavin-T fluorescence assay
[7] = biological target: T1, Amyloid-beta precursor protein; assay: Inhibition of amyloid beta (1 to 42) (unknown origin) aggregation at 200 uM after 48 hrs by Thioflavin-T fluorescence assay relative to control
[8] = biological target: T1, Amyloid-beta precursor protein; assay: Inhibition of amyloid beta (1 to 42) (unknown origin) aggregation assessed as half life for aggregation at 200 uM by Thioflavin-S fluorescence assay
[9] = biological target: T1, Amyloid-beta precursor protein; assay: Inhibition of recombinant amyloid beta (1 to 42) fibrils (unknown origin) by thioflavin-T fluorescence assay
[10] = biological target: T1, Amyloid-beta precursor protein; assay: Inhibition of amyloid beta (1 to 42) (unknown origin) aggregation assessed as end-time for aggregation at 200 uM after 48 hrs by Thioflavin-T fluorescence assay
[11] = biological target: T1, Amyloid-beta precursor protein; assay: Inhibition of amyloid beta (1 to 42) (unknown origin) aggregation assessed as lag time at 200 uM in Escherichia coli BL21 (DE3) cells by Thioflavin-S staining time-course kinetics (reference value: 64.4 mins)
[12] = n-octanol/water, read-out: logP

T1 sequence (P05067 whole entry): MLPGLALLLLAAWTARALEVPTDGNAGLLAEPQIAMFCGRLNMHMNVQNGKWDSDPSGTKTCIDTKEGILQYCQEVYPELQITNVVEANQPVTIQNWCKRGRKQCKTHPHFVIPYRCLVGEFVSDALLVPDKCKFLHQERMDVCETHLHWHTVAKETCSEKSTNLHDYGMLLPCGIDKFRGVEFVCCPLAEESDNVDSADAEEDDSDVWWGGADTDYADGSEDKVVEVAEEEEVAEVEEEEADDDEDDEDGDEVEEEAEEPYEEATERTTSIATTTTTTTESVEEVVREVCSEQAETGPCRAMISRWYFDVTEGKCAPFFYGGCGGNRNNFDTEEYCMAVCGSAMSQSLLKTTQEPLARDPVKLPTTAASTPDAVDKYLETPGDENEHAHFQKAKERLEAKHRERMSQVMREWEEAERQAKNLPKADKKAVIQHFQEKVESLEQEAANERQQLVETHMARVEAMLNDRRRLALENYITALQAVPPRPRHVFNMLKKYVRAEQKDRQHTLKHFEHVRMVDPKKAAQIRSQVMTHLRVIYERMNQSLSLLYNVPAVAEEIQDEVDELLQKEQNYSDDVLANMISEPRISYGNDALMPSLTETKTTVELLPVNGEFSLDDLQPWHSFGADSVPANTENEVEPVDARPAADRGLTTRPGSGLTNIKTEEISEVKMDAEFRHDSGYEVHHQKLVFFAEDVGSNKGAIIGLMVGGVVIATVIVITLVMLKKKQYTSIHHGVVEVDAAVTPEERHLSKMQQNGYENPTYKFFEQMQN

With CNc1ccc(-c2nc3ccc(O)cc3s2)cn1 the logP [1, 12] was 2.7 and the pKd [2] was 8.08.

Molecule COc1cc(/C=C/C(=O)CC(=O)/C=C/c2ccc(O)c(OC)c2)ccc1O has an inhibition [3] of 37.8%.

For COc1ccc2[nH]cc(CCNC(C)=O)c2c1, the inhibition [3] was 7.5%.

Work on COc1cccc(C=O)c1O yielded an inhibition [3] of 18.5%.

With O=C(/C=C/c1ccc(O)c(O)c1)O[C@H](Cc1ccc(O)c(O)c1)C(=O)O the inhibition [3] was 5.5%.

Work on O=C1c2c(O)cc(O)cc2O[C@H](c2cc(O)c(O)c(O)c2)[C@H]1O [AMPELOPSIN] yielded a pIC50 [4] of 4.60 to 4.89 and a pIC50 [5] of 4.60.

O=c1cc(-c2ccc(O)cc2)oc2cc(O)cc(O)c12 [APIGENIN] showed a Ke(app) [6] of 61.6 M⁻¹ s⁻¹, an inhibition [3] of 77.3% and a pIC50 [4] of 3.75. For the same molecule, the inhibition [7] was 52.7%, the logP [1, 12] was 2.2 and the T1/2 [8] was 5.1 h. For the same molecule, the pIC50 [9] was 4.41 to 4.64, the TIME [10] was 8.85 h and the Tlag [11] was 81.3 min.

Molecule O=c1c(O)c(-c2ccccc2O)oc2cc(O)cc(O)c12 [DATISCETIN] has a pIC50 [5] of 4.26.

In the case of O=c1c(O)c(-c2ccccc2)oc2cc(O)cc(O)c12 [GALANGIN], the pIC50 [5] was under 3.30.

With O=c1c(O)c(-c2ccc(O)cc2)oc2cc(O)cc(O)c12 [KAEMPFEROL] the pIC50 [5] was 4.12.

Molecule O=c1c(O)c(-c2ccc(O)cc2O)oc2cc(O)cc(O)c12 [MORIN] has a pIC50 [5] of 4.52.

With O=c1c(O)c(-c2ccc(O)c(O)c2)oc2cc(O)cc(O)c12 [QUERCETIN] the inhibition [3] was 81.3%, the pIC50 [4] was 3.90 and the pIC50 [5] was 4.82. It also gave an inhibition [7] of 75.4%, a logP ([1]; octanol/water) of 2.7 and a Tlag [11] of 82.7 min.
